High-throughput results as filed in PubChem BioAssay.
DNMT1 block = DNMT1 (human) enzyme inhibition; P26358; DNMT1 molecular beacon, Hinp1I cleavage, fluorescence; inhibition (reported as % activation of signal), % at 10 µM; 360,000 tested, 0.83% active; in the data active = inhibition above about 50%
SUMO1-SIM PPI = modulators of human SUMO1-mediated protein-protein interactions; SUMO1 binding to a labelled peptide, TR-FRET, 1 h; inhibition, % at 20 µM; AID 602429; 360,000 tested, 0.33% active; in the data active = inhibition above about 37%
Target sequence (P63165 whole entry, looked up): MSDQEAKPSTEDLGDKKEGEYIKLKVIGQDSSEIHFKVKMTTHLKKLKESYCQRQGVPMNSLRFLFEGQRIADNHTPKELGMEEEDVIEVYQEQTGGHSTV
STEP block = inhibitors of human striatal-enriched phosphatase STEP. P54829. recombinant STEP, OMFP fluorogenic substrate, fluorescence. inhibition, % at 20 µM. 360,000 tested, 0.25% active;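 active = inhibition at 20 µM, scaled per plate between control wells, above about 37%, limit read from the data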;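 also: 0% = DMSO with enzyme and substrate and 100% = substrate only without enzyme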
Target sequence (P54829 whole entry, looked up): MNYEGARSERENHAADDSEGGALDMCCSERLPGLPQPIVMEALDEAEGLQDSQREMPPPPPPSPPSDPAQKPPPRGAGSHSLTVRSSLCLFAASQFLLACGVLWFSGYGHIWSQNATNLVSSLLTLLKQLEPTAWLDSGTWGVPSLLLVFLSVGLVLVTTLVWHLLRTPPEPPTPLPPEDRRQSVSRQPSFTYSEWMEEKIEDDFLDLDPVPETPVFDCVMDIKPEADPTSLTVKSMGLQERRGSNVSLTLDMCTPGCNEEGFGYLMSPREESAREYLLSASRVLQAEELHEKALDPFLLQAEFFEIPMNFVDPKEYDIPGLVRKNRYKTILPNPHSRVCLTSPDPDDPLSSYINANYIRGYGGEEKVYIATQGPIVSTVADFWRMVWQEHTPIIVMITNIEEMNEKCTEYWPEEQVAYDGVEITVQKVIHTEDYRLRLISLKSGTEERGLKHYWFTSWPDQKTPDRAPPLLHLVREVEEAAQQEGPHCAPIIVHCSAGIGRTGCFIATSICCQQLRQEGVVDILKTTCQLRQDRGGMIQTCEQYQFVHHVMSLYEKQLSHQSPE
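medium = Bis-Tris buffer pH 6.0, 2.5 mM DTT, 0.005% Tween 20 | test system = STEP (striatal-enriched tyrosine phosphatase) enzyme, cell-free | measure = normalized % inhibition | compound dosing = 20 µM, 1% DMSO | also added = 25 µM OMFP | schedule = reaction 20 min, ambient temperature | measured by = fluorescence read at 480 nm ex / 540 nm em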
Scp-1 inhibitor = inhibitors of human Scp-1 phosphatase; inhibition, % at 20 µM; 340,000 tested, 0.88% active; Recombinant Scp1, phosphopeptide, malachite green phosphate absorbance; Q9GZU7;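 active = inhibition above about 50% at 20 µM, limit read from the data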;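 also: plate controls were DMSO wells with enzyme for no effect and wells lacking enzyme for full effect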
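System: SCP-1 catalytic domain; Reagent: Phospho 17-mer peptide substrate; Doses: one concentration, 20 µM, with 1.0% DMSO; Incubation: 45 min room-temperature reaction, 5 min colour, 30 min stabiliser; Signal: Phosphate-binding colour reagent, absorbance read at 630 nm.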
LMPTP inh = blocks human LMPTP phosphatase; P24666; recombinant LMPTP-A, OMFP fluorogenic substrate, fluorescence intensity; inhibition, % at 20 µM; 360,000 tested, 0.22% active; AID 651560;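 active = compounds that cut the enzyme signal by at least half of the control window in the single-dose screen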;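 also: plate controls were DMSO wells with enzyme plus substrate for no effect and substrate without enzyme for full effect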
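Material: LMPTP-A; amount: 0.625 nM enzyme; doses: single 20 µM dose; times: reaction 50 min, room temperature, dark; technique: fluorescence intensity of OMFP turnover product; benchmarks: no-enzyme and uninhibited controls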
UBC9 SUMO inh = SUMOylation inhibition | P63279 | HTRF SUMOylation assay, SAE1/SAE2 + UBC9, in vitro | inhibition, % at 35 µM | 290,000 tested, 0.36% active | AID 2006; in the data active = inhibition above about 50%, passing the limit was not always enough
Numbers without * were called inactive; · = not tested or not shown. A selection: hits, their analogues and other compounds. The true share with any hit is near 1.9%.

SMILES | DNMT1 block | SUMO1-SIM PPI | STEP block | Scp-1 inhibitor | LMPTP inh | UBC9 SUMO inh
CC[n+]1c(/C=C(\C)OC)sc2ccccc21 | 5 | 1 | 1 | -1 | 23 | 19
CN(C(=O)COC(=O)c1ccc(-c2ccc(O)cc2)cc1)C1CCS(=O)(=O)C1 (stereo not drawn) | -1 | 39* | -1 | -6 | 1 | -22
CO[C@H]1C=CO[C@@]2(C)Oc3c(C)c(O)c4c(O)c(c(C=NN5CCN(C6CCCC6)CC5)c(O)c4c3C2=O)NC(=O)C(C)=CC=C[C@H](C)[C@H](O)[C@@H](C)[C@@H](O)[C@@H](C)[C@H](OC(C)=O)[C@@H]1C | · | · | · | · | · | 52*
Nc1c(C(=O)NCc2ccco2)c2nc3ccccc3nc2n1CCc1ccc(F)cc1 | 7 | 10 | 2 | -18 | 2 | 100*
CS(=O)(=O)N(CC(=O)N1CCC(C(N)=O)CC1)Cc1ccc(Cl)c(Cl)c1 | -4 | -2 | -2 | -9 | -1 | -2
CC(=O)c1c(C)[nH]c(C(=O)OCC(=O)Nc2ccc3[nH]c(=O)[nH]c3c2)c1C | -13 | 61* | 0 | -7 | 0 | ·
O=C(CSc1nc(=O)n(CCN2CCOCC2)c2c1CCCC2)Nc1ccc(F)cc1F | 5 | -1 | 0 | 2 | -1 | ·
Clc1cccc(-c2ccc(C3Nc4cccc5cccc(c45)N3)o2)c1 | 44 | 15 | 0 | 11 | 53* | ·
COc1ccc(OC)c2c1C(=O)c1ccccc1C2=O | · | · | · | -1 | · | 50*
CC(=O)OCCc1[nH]c2ccccc2c1C | 4 | 4 | 3 | -1 | -3 | -4
COc1ccc(CCn2c(=N)c(C(=O)NCc3ccco3)cc3c(=O)n4ccccc4nc32)cc1OC | 2 | 51* | -1 | 12 | 27 | ·
COc1ccc(NC(=O)c2sc(=O)n(Cc3ccccc3C#N)c2C)cc1OC | 1 | -4 | -4 | · | 0 | ·
COc1ccc(/C=N/Nc2ncnc3c2[nH]c2ccccc23)c(OC)c1OC | 20 | -3 | -1 | 6 | 0 | 10
Cc1ncc(CO)c(/C=N/NC(=S)Nc2cccc(Cl)c2)c1O | -27 | 21 | 64* | -5 | 5 | 12
CCOC(=O)Cc1csc(SC(C)C(=O)NC2CCCCC2C)n1 (stereo not drawn) | 1 | 3 | 0 | -3 | 0 | ·
COC(=O)c1sc(NC(=S)NC(=O)c2ccccc2F)nc1C | -1 | -4 | 4 | -5 | 73* | -2
O=C(CN1CCN(CN2C(=O)NC3(CCCCCC3)C2=O)CC1)Nc1ccc(F)cc1 | 2 | -3 | -1 | -1 | -2 | ·
CCC(C)C(=O)Nc1nc2c(s1)C(=O)CC(C)(C)C2 (stereo not drawn) | 2 | 1 | -1 | -13 | -2 | 5
CC(C)(C)OC(=O)N1CCC(c2cc(=O)n3[nH]cc(C(=O)Nc4ccc(F)c(Cl)c4)c3n2)CC1 | -10 | 51* | -2 | 6 | 6 | -2
CCN(CC(=O)Nc1ccccc1OC)C(=O)CCc1ccccc1 | 1 | 40* | 1 | -6 | 0 | -16
O=C(NNC(=O)C1CCC1)c1ccccc1F | 1 | 1 | 2 | -10 | 0 | ·
CCOC(=O)C1=C(C)N=c2s/c(=C/c3ccc(OCC(=O)O)cc3)c(=O)n2C1c1ccc(SC)cc1 (stereo not drawn) | 39 | 27 | 85* | · | 48 | 29
O=S1(=O)N=C(N2CCCc3ccccc32)c2ccccc21 | 1 | 2 | -2 | 6 | -1 | 11
CCn1cc(C(=O)O)c(=O)c2cc(F)c(N3CCN(C(=S)NC(=O)c4ccccc4Br)CC3)cc21 | 0 | 36 | 0 | -10 | 68* | -2
Cc1ccc(-n2ncc3c(=O)[nH]c(SCC(=O)N4CCC(C)CC4)nc32)cc1C | -2 | 41* | -1 | 3 | 1 | 14
SMILES | DNMT1 block | SUMO1-SIM PPI | STEP block | Scp-1 inhibitor | LMPTP inh | UBC9 SUMO inh
CCN1/C(=C/C=C/c2sc3ccccc3[n+]2CC)Sc2ccccc21 | 29 | -31 | 3 | 4 | 62* | ·
CCOC(=O)CN1C(=O)N[C@@H](c2cccs2)C(C(C)=O)=C1C | 1 | 1 | -3 | -9 | 0 | ·
COc1ccc(NC(=O)C2C3C=CC4(O3)C2C(=O)N(CCN2CCCCC2)C4C(=O)NC2CCCC(C)C2C)cc1 (stereo not drawn) | -2 | 1 | 1 | 3 | -2 | -10
O=C(NCc1ccco1)c1cc2c(s1)CSC2 | · | · | · | 99* | · | 42
Brc1ccc(-c2nn3c(-c4ccncc4)nnc3s2)o1 | · | · | · | · | · | 8
Nc1c(-c2cccc([N+](=O)[O-])c2)nc2ccccn12 | -7 | -20 | 0 | -5 | 0 | -3
Cc1ccc(-n2sc3ccccc3c2=O)cc1 | 5 | 2 | -3 | 64* | 0 | -33
COC(=O)C[C@H]1C[C@H]2c3cc(NC(=O)C4CCC4)ccc3O[C@H]2[C@H](CO)O1 | 4 | 1 | -3 | · | -1 | ·
N#CC(C#N)=C1NC(N)=C(C#N)C(c2ccccc2)=C1C#N | -3 | 41* | 2 | · | 3 | 16
O=C1OC(c2ccc(F)cc2)=C/C1=C\c1ccc(O)cc1 | 0 | 12 | 10 | -3 | 1 | 10
Oc1c(N=Nc2ccc(F)cc2)ccc2ccccc12 | -18 | -16 | 2 | -10 | 4 | 17
COCCn1c(Cc2ccccc2)nnc1SCC(=O)Nc1oc(C)c2c(C)n[nH]c(=O)c12 | 3 | -20 | 0 | -4 | -5 | ·
Cc1ccccc1NS(=O)(=O)c1c(C(=O)N2CCCCCC2)c(C)n(C)c1C | 1 | 5 | 0 | 7 | 0 | 9
COc1ccc(C2CC(c3ccccc3F)=NN2c2ccc(S(N)(=O)=O)cc2)cc1 (stereo not drawn) | -2 | 2 | 0 | 4 | 3 | ·
CCC(C)Sc1ccc([C@H]2N[C@@](C)(C(=O)OC)[C@H]3C(=O)N(C)C(=O)[C@@H]23)cc1 (stereo partly drawn) | 0 | 4 | -1 | -6 | -1 | ·
Cc1cccc2c(N=Nc3ccc(S(=O)(=O)Nc4ccc(Cl)cc4)cc3[N+](=O)[O-])c(O)[nH]c12 | 0 | -14 | 4 | -1 | 7 | 68*
O=C(c1ccccc1)N1CCC(c2nc3c(nnn3Cc3ccco3)c(=O)[nH]2)CC1 | 6 | 53* | 1 | 3 | -1 | 9
O=C(N/N=C/c1cccc([N+](=O)[O-])c1)c1cc(-c2ccc3c(c2)OCO3)n[nH]1 | 49 | 73* | 4 | 11 | 5 | 18
CCOC(=O)c1nn(-c2ccc3c(c2)CCN3C(C)=O)cc1O | 1 | 0 | -5 | -12 | 0 | 52*
